Shown are actives, neighbours in structure and some others; about 3.7% of the full set was active somewhere.
Kir21 block: inhibitors of mouse Kir2.1 inward-rectifier potassium channel; P35561; HEK293-Kir2.1, FluxOR thallium flux fluorescence; hits give low values; B-score at 10 µM; 310,000 compounds, 0.85% hits;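 active means fluorescence ratio B-score at or below minus 3 SD of library scores, with starting-brightness B-score within 2 SD, cut at about -4.2 in these data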;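 further: channel flux triggered by added potassium and thallium sulfate stimulus; B-score of peak minus minimum fluorescence over baseline after thallium stimulus; more negative B-score means stronger Kir2.1 block with less thallium influx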
Target sequence (P35561 whole entry, looked up): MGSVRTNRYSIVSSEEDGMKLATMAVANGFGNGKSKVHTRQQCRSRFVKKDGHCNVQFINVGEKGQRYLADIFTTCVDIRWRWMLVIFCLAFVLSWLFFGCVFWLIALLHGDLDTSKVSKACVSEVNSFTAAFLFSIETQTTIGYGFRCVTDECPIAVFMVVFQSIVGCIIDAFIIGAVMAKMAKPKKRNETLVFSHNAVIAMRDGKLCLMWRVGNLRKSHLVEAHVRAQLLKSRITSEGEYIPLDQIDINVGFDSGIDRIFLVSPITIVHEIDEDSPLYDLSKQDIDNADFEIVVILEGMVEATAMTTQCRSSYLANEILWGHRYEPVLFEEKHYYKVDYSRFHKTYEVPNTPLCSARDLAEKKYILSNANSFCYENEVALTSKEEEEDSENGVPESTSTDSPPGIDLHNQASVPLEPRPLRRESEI
hERG rescue: hERG (human) protection from proarrhythmic block. AID 1511. CHO-hERG, FluxOR thallium flux, dofetilide IC70 present. activation (rescue from dofetilide block), less the hit threshold, % at 10 µM. 310,000 compounds, 0.51% hits. Q12809;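 active means activation above the mean of controls blocked by dofetilide plus 5 SD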;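 further: thallium influx through hERG after potassium depolarization seen as dye fluorescence rise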
KCNQ1 inh: blocks the human KCNQ1 potassium channel | P51787 | CHO-K1 KCNQ1, FluxOR thallium flux fluorescence; hits give high values | B-score at 10 µM | 310,000 compounds, 1.3% hits;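 active means compounds whose thallium flux B-score, printed positive for inhibition, exceeds three library SD while starting fluorescence stays within three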;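 further: channel opened by potassium depolarization with thallium stimulus after 20 min compound exposure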
KCNK9 inh: human KCNK9 channel inhibition; HEK293 KCNK9, FluxOR thallium flux fluorescence; hits give low values; B-score at 10 µM; Q9NPC2; 310,000 compounds, 1.2% hits;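 active means ratio B-score over 3 SD below the library mean, with starting fluorescence within 5 SD of its mean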;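 further: negative B-score means less thallium flux so channel inhibition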
KCNK3 inh: human KCNK3 channel inhibition, primary screen | O14649 | CHO-KCNK3 thallium flux, FluxOR fluorescence; hits give low values | B-score at 10 µM | 340,000 compounds, 0.84% hits | AID 602410;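 active means B-score under library mean minus 4 SD, starting fluorescence ratio at most library mean plus 5 SD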;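 further: more negative B-score means stronger inhibition of thallium flux through KCNK3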
KCNQ1 act: potentiators or activators of human KCNQ1 potassium channel; P51787; CHO-K1 KCNQ1, thallium flux FluxOR fluorescence; hits give high values; B-score at 10 µM; 310,000 compounds, 0.35% hits;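 active means fluorescence ratio B-score, a plate-corrected score, at least three library SD, with initial intensity B-score within 5 SD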
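assay system = CHO-K1 cells stably expressing KCNQ1 | medium = assay buffer, equal DMSO in all wells | timing = 37 °C overnight plating, 90-min dark dye load, 20-min compound pretreatment | measured by = kinetic FluxOR thallium fluorescence, 10-s 1-Hz baseline, 110-s post-stimulus read | measure = fluorescence change relative to baseline, converted to B score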
Of the large screens only hits and unclear results are named; the others gave an inactive call.

CCCCc1c(C)nc2nc(SCc3ccc(Cl)cc3)[nH]n2c1=O	KCNQ1 inh 6
CCOC(=O)c1c(C)[nH]c(C(=O)OCC(=O)Nc2sccc2C(N)=O)c1C	none
CCOC(=O)C1=C(C)N=c2s/c(=C/c3cccc([N+](=O)[O-])c3O)c(=O)n2C1c1cc(OC)c(OC)c(OC)c1 (stereo not drawn)	KCNQ1 inh 8
Cn1c(N)c(C(=O)COC(=O)c2ccc(OC(F)F)cc2)c(=O)n(C)c1=O	none (no result: Kir21 block, hERG rescue, KCNQ1 inh, KCNK9 inh, KCNQ1 act)
Oc1cccc2c(NC(=S)Nc3ccc(SC(F)F)cc3)cccc12	KCNQ1 inh 11
Cc1cccc(CSc2nnc(CCNC(=O)OC(C)(C)C)o2)c1	Kir21 block -6.8
O=C(c1cccnc1)N1CCN(c2ccc3ccccc3n2)CC1	none
CCc1ccc2[nH]c(C(=O)Nc3ccc(F)cc3Br)cc2c1	KCNQ1 act 8
Cc1ccc(S(=O)(=O)Nc2cccc(C(=O)NCC(c3ccco3)N3CCCC3)c2)cc1F (stereo not drawn)	none
CC(=O)c1cccc(N(CC(=O)Nc2ccccc2C(=O)N2CCCC2)S(C)(=O)=O)c1	none
COc1cccc(OC)c1OCc1cc(C2C3CCCC=C3C(C#N)=C(N)C2(C#N)C#N)c(C)cc1C (stereo not drawn)	KCNQ1 inh 7
Cc1ccc(S(=O)(=O)Oc2ccccc2/C=N/O)cc1	Kir21 block -6.89
CC1CCc2c(sc3nc(C4CC4)nc(N4CCN(C(=O)c5ccco5)CC4)c23)C1 (stereo not drawn)	KCNQ1 inh 6
COc1ccc(Nc2cc(C)c3ccc(O)cc3n2)cc1	Kir21 block -4.7
CCc1nc(SCC(=O)Nc2cc(C)ccc2OC)c2c(C)c(C)sc2n1	KCNK9 inh -7.7
Cc1ccc2c(c1)cc1c(=O)n(CC(=O)NCCN3CCCC3)nc(C)n12	none
CCOc1ccc(/C=C/C2=Cc3c(sc(NC(=O)CSc4n[nH]c(N)n4)c3C#N)C(C)(C)C2)cc1	KCNK3 inh -8.8
COc1ccc(C=NNC(=O)c2ccccc2OCc2ccc(F)cc2)c(OC)c1	KCNK3 inh -9.92 (no result: Kir21 block, hERG rescue, KCNQ1 inh, KCNK9 inh, KCNQ1 act)
Oc1c(Br)cc(Cl)cc1C=Nc1ccc(N2CCOCC2)cc1	none
CCOc1ccc(C(=O)C(CCC(CN(C)C)C(=O)c2ccc(OCC)cc2)CN(C)C)cc1 (stereo not drawn)	KCNQ1 act 8
COc1cc(OC)c(N(C)S(=O)(=O)c2cccc(C(=O)OCC(=O)N(C)C3CCCCC3)c2)cc1Cl	none (no result: Kir21 block, hERG rescue, KCNQ1 inh, KCNK9 inh, KCNQ1 act)
O=C(CSc1nc2ccc([N+](=O)[O-])cc2[nH]1)NC1CCCCCC1	KCNQ1 inh 14
Cc1[nH]n(-c2ccccc2)c(=O)c1N=Nc1ccccc1O	none
Nc1ccn(Cc2ccccc2)n1	hERG rescue 41
COc1ccc(-c2c(-c3ccsc3)oc3ccc(N4CCOCC4)cc23)cn1	KCNK9 inh -7.92
COc1cccc(-c2cc(C(F)(F)F)nc(N3CCC(C)CC3)n2)c1	hERG rescue 5.1
Fc1ccc(NC(=S)Nc2nccs2)cc1	hERG rescue 10
CC(=O)Nc1cc2cc(NS(=O)(=O)c3ccc(C)cc3)ccc2oc1=O	none
O=C1Cc2ccccc2Sc2cc(OCCCN3CCCCC3)ccc21	Kir21 block -8.7
C=CC[n+]1c(C)csc1Nc1cccc(Br)c1	KCNK9 inh -6.6
CC(C)(C)OC(=O)N[C@H](C(=O)OC(C)(C)C)c1ccccc1	none (no result: Kir21 block, hERG rescue, KCNQ1 inh, KCNK9 inh, KCNQ1 act)
c1ccc(C(c2ccccc2)N2CCN(C(c3ccccn3)c3nnnn3C3CCCC3)CC2)cc1 (stereo not drawn)	KCNK9 inh -15
Cc1cccc(NC(=O)CN2CCN(C(=O)C3CCCO3)CC2)c1C (stereo not drawn)	none
COC(=O)c1cn(NC(=O)CCC2CCCC2)c(=O)c2ccccc12	hERG rescue 5.8
COc1ccc(NC2CCCN(C(=O)CCc3cccc(F)c3)C2)cc1 (stereo not drawn)	none
O=C(CSc1n[nH]c(-c2ccccn2)n1)Nc1cccc(Cl)c1	none
COc1ccc(CN2CCNC(=O)C2CC(=O)NCCc2nc(C)c(C)s2)cc1C (stereo not drawn)	none
COc1ccc(/C=C/C(=O)N2CCN(c3ccccn3)CC2)cc1OC	none
COc1cccc(C(CNC(=O)c2ccc(Cl)c(S(=O)(=O)N3CCCC3)c2)N(C)C)c1 (stereo not drawn)	none (no result: Kir21 block, hERG rescue, KCNQ1 inh, KCNK9 inh, KCNQ1 act)
COc1cc(OC)c(-c2sc(Nc3ccccc3)n[n+]2-c2ccc(F)cc2)cc1OC	none
COC(=O)c1ccc(NC(=O)Nc2ccc(F)cc2)cc1	KCNQ1 inh 6
CCOc1ccc(NC(=O)CNC(=O)c2nn(-c3ccc(OC)cc3)c(=O)c3ccccc23)cc1	none
COc1ccc(CNC(=O)COc2ccc(Br)c(C)c2)cc1	none
COc1cc(C(=O)NCCC2=CCCCC2)ccc1OCc1c(C)noc1C	none (no result: Kir21 block, hERG rescue, KCNQ1 inh, KCNK9 inh, KCNQ1 act)
CCNc1nc(-c2ccc(Cl)cc2)cs1	none
OCCC1CN(Cc2ccc(-c3ccco3)cc2)CCN1Cc1ccsc1 (stereo not drawn)	Kir21 block -4.5
Cc1ccc(/C(O)=C/C(=O)C(=O)NNC(=O)C(O)(c2ccccc2)c2ccccc2)cc1	KCNQ1 act 13
O=C1CSC(c2cccnc2)N1C1CCCCC1 (stereo not drawn)	none
O=C(COC(=O)c1ccc(Br)cc1)NCCN1C(=O)CSC1=O	hERG rescue 7.3
CCCCOC(=O)N1CCOCCOCCOCC1	Kir21 block -4.7
O=C(CSc1nnc(-c2ccncc2)o1)Nc1ccc(F)c(F)c1	none (no result: Kir21 block, hERG rescue, KCNQ1 inh, KCNK9 inh, KCNQ1 act)
COc1ccc(/C=N/NC(=O)c2cc(-c3ccc(C)cc3C)nc3ccccc23)cc1COC(C)=O	KCNK3 inh -8.8
C[C@H](OC(=O)N1CCN(C(c2ccccc2)c2ccccc2)CC1)[C@@H]1O[C@@]2(C)CCC[C@H]1O2	none
CCCc1sc(N)nc1-c1ccc(Cl)cc1	Kir21 block -4.33
O=S(=O)(c1cccc(S(=O)(=O)N2CCCC2)c1)N1CCCCC1	none
COc1ccc(C)cc1Nc1n[n+](-c2ccccc2)c(-c2cc(OC)c(OC)cc2Br)s1	Kir21 block -5.99, KCNQ1 inh 7
COc1ccc2cc(C(=O)N3CCCC(Nc4ccc(F)cc4)C3)n(C)c2c1 (stereo not drawn)	Kir21 block -4.91
CCOc1cccc(=O)c2c(C)n(-c3ccc(C(=O)O)cc3)c(C)c12	hERG rescue 4.8
CCOC(=O)C1CCN(c2ncnc3c2[nH]c2cccc(OC)c23)CC1	none
Cc1ccc(S(=O)(=O)N(C)c2ccc(C)c([N+](=O)[O-])c2)cc1	none
CCCCCn1cnc2sc(-c3ccccc3)cc2c1=O	none
CCOC(=O)c1sc2nccc(N(C)C)c2c1N=CNOCc1c(F)cccc1Cl	KCNQ1 inh 8
Cc1cccc(-c2nnc(-c3ccc4ccccc4c3)o2)c1	KCNK3 inh -9.2 (no result: Kir21 block, hERG rescue, KCNQ1 inh, KCNK9 inh, KCNQ1 act)
Oc1c(Br)cc(Cl)cc1C=Nc1ccccc1Br	hERG rescue 10.7, KCNQ1 act 8
